Laboratory results as given in ChEMBL document CHEMBL1137786, “Design, synthesis, biological evaluation, and structure-activity relationship (SAR) discussion of dipeptidyl boronate proteasome inhibitors, part I: comprehensive understanding of the SAR of alpha-amino acid boronates” (J Med Chem, 2009).

Tests used:
[1] = Inhibition of chymotrypsin-like activity of human 20s proteasome beta 5 subunit assessed as hydrolysis of fluorogenic substrate
[2] = tested on: NCI-H460; assay: Cytotoxicity against human H460 cells after 72 hrs by MTT assay; format: functional, cell-based; conditions: NCI-H460, 72 h
Summary of the method: (§1)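 BGC-823, KB, NCI-H460, HepG2 and SW-480 cells were maintained in RPMI 1640 with 10% FBS at 37 °C, 5% CO2. MTT added from a 5 mg/mL solution for 4 h at 37 °C. Formazan dissolved in DMSO after centrifugation, A540 read.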

[3] = tested on: SW480; assay: Cytotoxicity against human SW480 cells after 72 hrs by MTT assay; format: functional, cell-based; conditions: SW480, 72 h; summary of the method: as §1
[4] = tested on: SK-OV-3; assay: Cytotoxicity against human SKOV3 cells after 72 hrs by MTT assay; format: functional, cell-based; conditions: SK-OV-3, 72 h
Summary of the method: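 SKOV-3 cells were cultured in McCoy's 5A with 10% FBS at 37 °C, 5% CO2. MTT added from a 5 mg/mL solution for 4 h at 37 °C. Formazan dissolved in DMSO, absorbance measured at 540 nm.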

[5] = tested on: A549; assay: Cytotoxicity against human A549 cells after 72 hrs by MTT assay; format: functional, cell-based; conditions: A549, 72 h
Summary of the method: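 A549 cells were cultured in F12-K with 10% FBS at 37 °C, 5% CO2. MTT from a 5 mg/mL solution added for 4 h at 37 °C. Medium removed after centrifugation, formazan taken up in DMSO, read at 540 nm.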

[6] = tested on: HeLa; assay: Cytotoxicity against human HeLa cells after 72 hrs by MTT assay; format: functional, cell-based
Summary of the method: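 HeLa cells were cultured in EMEM with 10% FBS at 37 °C, 5% CO2. MTT added from a 5 mg/mL solution for 4 h at 37 °C. Plates centrifuged, formazan dissolved in DMSO, A540 read.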

[7] = tested on: KB; assay: Cytotoxicity against human KB cells after 72 hrs by MTT assay; format: functional, cell-based; summary of the method: as §1
[8] = tested on: HepG2; assay: Cytotoxicity against human HepG2 cells after 72 hrs by MTT assay; format: functional, cell-based; conditions: HepG2, 72 h; summary of the method: as §1
[9] = tested on: BGC-823; assay: Cytotoxicity against human BGC823 cells after 72 hrs by MTT assay; format: functional, cell-based; conditions: BGC-823, 72 h; summary of the method: as §1
[10] = tested on: HL-60; assay: Cytotoxicity against human HL60 cells after 72 hrs by MTT assay; format: functional, cell-based; conditions: HL-60, 72 h
Summary of the method: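 HL-60 cells grown in IMDM with 20% FBS at 37 °C, 5% CO2. MTT added from a 5 mg/mL solution for 4 h at 37 °C. Plates centrifuged, medium discarded, formazan dissolved in DMSO, absorbance read at 540 nm.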

[11] = tested on: U-266; assay: Cytotoxicity against human U266 cells after 72 hrs by MTT assay; format: functional, cell-based; conditions: U-266, 72 h
Summary of the method: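 U266 myeloma cells were grown in RPMI 1640 with 15% FBS at 37 °C, 5% CO2. MTT added from a 5 mg/mL solution for 4 h at 37 °C. Plates centrifuged, formazan dissolved in DMSO, absorbance at 540 nm.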

Cc1ccc(C[C@H](NC(=O)[C@H](CC(C)C)NC(=O)OC(C)(C)C)B2O[C@@H]3C[C@@H]4C[C@@H](C4(C)C)[C@]3(C)O2)cc1
IC50 [1]: 471 nM

CCC[C@H](NC(=O)[C@H](CC(C)C)NC(=O)OC(C)(C)C)B1O[C@@H]2C[C@@H]3C[C@@H](C3(C)C)[C@]2(C)O1
IC50 [1]: 49.5 nM

CC(C)C[C@@H](NC(=O)[C@H](Cc1ccccc1)NC(=O)c1cccc2c1CCCC2)B(O)O
IC50 [1]: 9.19 nM

CC(C)C[C@H](NC(=O)[C@H](CC(C)C)NC(=O)c1cccc2c1CCCC2)B1O[C@@H]2C[C@@H]3C[C@@H](C3(C)C)[C@]2(C)O1
IC50 [1]: 1.15 nM

CC(C)C[C@H](NC(=O)[C@H](Cc1ccccc1)NC(=O)[C@H]1CCCc2ccccc21)B(O)O
IC50 [1]: 1.2 nM
IC50 [2]: 36 nM
IC50 [3]: 30 nM
IC50 [4]: 40 nM
IC50 [5]: 38.5 nM
IC50 [6]: 37.5 nM
IC50 [7]: 70 nM
IC50 [8]: 60 nM
IC50 [9]: 580 nM
IC50 [10]: 9.55 nM
IC50 [11]: 2.28 nM

CC(C)C[C@H](NC(=O)[C@H](Cc1ccc2ccccc2c1)NC(=O)C1CCCc2ccccc21)B1OC2C[C@@H]3C[C@@H](C3(C)C)[C@]2(C)O1 (some centres not stated)
IC50 [1]: 1.16 nM

CC(C)C[C@H](NC(=O)[C@H](CC(C)C)NC(=O)C1CCCc2ccccc21)B1O[C@@H]2C[C@@H]3C[C@@H](C3(C)C)[C@]2(C)O1 (some centres not stated)
IC50 [1]: 14.2 nM

CC(C)C[C@H](NC(=O)[C@H](Cc1ccccc1)NC(=O)[C@H]1CCCc2ccccc21)B1O[C@@H]2C[C@@H]3C[C@@H](C3(C)C)[C@]2(C)O1
IC50 [1]: 1.12 nM

CC(C)C[C@@H](NC(=O)[C@H](Cc1ccccc1)NC(=O)c1cnccn1)B(O)O
IC50 [1]: 700 nM

CC(C)C[C@H](NC(=O)[C@H](Cc1ccc2ccccc2c1)NC(=O)[C@H]1CCCc2ccccc21)B1O[C@@H]2C[C@@H]3C[C@@H](C3(C)C)[C@]2(C)O1
IC50 [1]: 6.12 nM

CC(C)C[C@@H](NC(=O)[C@H](Cc1ccccc1)NC(=O)C1CCCc2ccccc21)B(O)O (some centres not stated)
IC50 [1]: 2290 nM

CC(C)C[C@H](NC(=O)[C@H](Cc1ccccc1)NC(=O)[C@@H]1CCCc2ccccc21)B1O[C@@H]2C[C@@H]3C[C@@H](C3(C)C)[C@]2(C)O1
IC50 [1]: 5.17 nM

CC1(C)[C@@H]2C[C@H]3OB([C@H](Cc4ccccc4)NC(=O)[C@H](Cc4ccccc4)NC(=O)[C@H]4CCCc5ccccc54)O[C@@]3(C)[C@H]1C2
IC50 [1]: 5.24 nM

CC(C)(C)OC(=O)N[C@@H](Cc1ccc(O)cc1)C(=O)N[C@@H](Cc1ccccc1)B1O[C@@H]2C[C@@H]3C[C@@H](C3(C)C)[C@]2(C)O1
IC50 [1]: 114 nM

CC(C)C[C@H](NC(=O)[C@H](Cc1ccc2ccccc2c1)NC(=O)C1CCCc2ccccc21)B1O[C@@H]2C[C@@H]3C[C@@H](C3(C)C)[C@]2(C)O1 (some centres not stated)
IC50 [1]: 7.63 nM

CC(C)C[C@H](NC(=O)[C@H](Cc1ccccc1)NC(=O)c1cnccn1)B1O[C@@H]2C[C@@H]3C[C@@H](C3(C)C)[C@]2(C)O1
IC50 [1]: 1.92 nM

CC(=O)N[C@@H](Cc1ccccc1)C(=O)N[C@@H](CC(C)C)B1O[C@@H]2C[C@@H]3C[C@@H](C3(C)C)[C@]2(C)O1
IC50 [1]: 2.34 nM

CC(C)C[C@H](NC(=O)[C@H](Cc1ccccc1)NC(=O)c1cccc2c1CCCC2)B(O)O
IC50 [1]: 1.6 nM
IC50 [2]: 21.5 nM
IC50 [3]: 30 nM
IC50 [4]: 60 nM
IC50 [5]: 40.5 nM
IC50 [6]: 23.2 nM
IC50 [7]: 9.8 nM
IC50 [8]: 13.1 nM
IC50 [9]: 1210 nM
IC50 [10]: 9.25 nM
IC50 [11]: 2.95 nM

CC(C)C[C@H](NC(=O)[C@H](Cc1cccc2ccccc12)NC(=O)C1CCCc2ccccc21)B1O[C@@H]2C[C@@H]3C[C@@H](C3(C)C)[C@]2(C)O1 (some centres not stated)
IC50 [1]: 4.26 nM

CC(C)C[C@H](NC(=O)[C@H](Cc1ccc(O)cc1)NC(=O)OC(C)(C)C)B1O[C@@H]2C[C@@H]3C[C@@H](C3(C)C)[C@]2(C)O1
IC50 [1]: 16.4 nM

O=C(N[C@@H](Cc1ccccc1)C(=O)N[C@@H](Cc1ccc(F)cc1)B(O)O)c1cnccn1
IC50 [1]: 4.37 nM

CC(C)C[C@H](NC(=O)[C@H](Cc1ccccc1)NC(=O)c1cccc2c1CCCC2)B1O[C@@H]2C[C@@H]3C[C@@H](C3(C)C)[C@]2(C)O1
IC50 [1]: 0.76 nM

CC1(C)[C@@H]2C[C@H]3OB([C@H](Cc4ccccc4)NC(=O)[C@H](Cc4ccccc4)NC(=O)C4CCc5ccccc5C4)O[C@@]3(C)[C@H]1C2 (some centres not stated)
IC50 [1]: 3.37 nM

CC(C)C[C@H](NC(=O)[C@H](Cc1c[nH]c2ccccc12)NC(=O)OCc1ccccc1)B1O[C@@H]2C[C@@H]3C[C@@H](C3(C)C)[C@]2(C)O1
IC50 [1]: 41.2 nM

CC(C)C[C@H](NC(=O)[C@H](Cc1cccc2ccccc12)NC(=O)c1cccc2c1CCCC2)B1OC2C[C@@H]3C[C@@H](C3(C)C)[C@]2(C)O1 (some centres not stated)
IC50 [1]: 1.34 nM

CCC(C)[C@H](NC(=O)C1CCCc2ccccc21)C(=O)N[C@@H](CC(C)C)B1O[C@@H]2C[C@@H]3C[C@@H](C3(C)C)[C@]2(C)O1 (some centres not stated)
IC50 [1]: 17.2 nM

Cc1ccc(C[C@H](NC(=O)[C@H](Cc2ccccc2)NC(=O)[C@H]2CCCc3ccccc32)B2O[C@@H]3C[C@@H]4C[C@@H](C4(C)C)[C@]3(C)O2)cc1
IC50 [1]: 6.7 nM

Cc1ccc(C[C@H](NC(=O)[C@H](Cc2c[nH]c3ccccc23)NC(=O)OCc2ccccc2)B2O[C@@H]3C[C@@H]4C[C@@H](C4(C)C)[C@]3(C)O2)cc1
IC50 [1]: 3.34 nM

CC(C)C[C@H](NC(=O)[C@H](Cc1ccccc1)NC(=O)c1cnccn1)B(O)O [BORTEZOMIB]
IC50 [2]: 115 nM
IC50 [3]: 50 nM
IC50 [4]: 130 nM
IC50 [5]: 255 nM
IC50 [6]: 92 nM
IC50 [7]: 59.5 nM
IC50 [8]: 37.5 nM
IC50 [9]: 880 nM
IC50 [10]: 5.5 nM
IC50 [11]: 2.45 nM

CCCC[C@H](NC(=O)[C@H](Cc1ccccc1)NC(=O)[C@H]1CCCc2ccccc21)B1O[C@@H]2C[C@@H]3C[C@@H](C3(C)C)[C@]2(C)O1
IC50 [1]: 1.92 nM

CC(C)C[C@H](NC(=O)[C@H](Cc1ccccc1)NC(=O)C1CCc2ccccc2C1)B1O[C@@H]2C[C@@H]3C[C@@H](C3(C)C)[C@]2(C)O1 (some centres not stated)
IC50 [1]: 1.46 nM

CC(C)C[C@H](NC(=O)[C@H](Cc1cccc2ccccc12)NC(=O)c1ccc2ccccc2c1)B1O[C@@H]2C[C@@H]3C[C@@H](C3(C)C)[C@]2(C)O1
IC50 [1]: 2.46 nM

CC(C)C[C@H](NC(=O)[C@@H](NC(=O)C1CCCc2ccccc21)C(C)C)B1O[C@@H]2C[C@@H]3C[C@@H](C3(C)C)[C@]2(C)O1 (some centres not stated)
IC50 [1]: 39 nM

CC1(C)[C@@H]2C[C@H]3OB([C@H](Cc4ccc(F)cc4)NC(=O)[C@H](Cc4ccccc4)NC(=O)c4cnccn4)O[C@@]3(C)[C@H]1C2
IC50 [1]: 3.21 nM

CC(C)C[C@H](NC(=O)[C@@H](NC(=O)c1cccc2c1CCCC2)C(C)C)B1O[C@@H]2C[C@@H]3C[C@@H](C3(C)C)[C@]2(C)O1
IC50 [1]: 6.96 nM

Cc1ccc(C[C@H](NC(=O)[C@H](Cc2ccccc2)NC(=O)c2cnccn2)B2O[C@@H]3C[C@@H]4C[C@@H](C4(C)C)[C@]3(C)O2)cc1
IC50 [1]: 4.85 nM

CC(=O)N[C@@H](Cc1ccccc1)C(=O)N[C@@H](Cc1ccc(C)cc1)B1O[C@@H]2C[C@@H]3C[C@@H](C3(C)C)[C@]2(C)O1
IC50 [1]: 2.73 nM

CCCC[C@H](NC(=O)[C@H](Cc1ccccc1)NC(C)=O)B1O[C@@H]2C[C@@H]3C[C@@H](C3(C)C)[C@]2(C)O1
IC50 [1]: 8.46 nM

CC(C)C[C@H](NC(=O)[C@H](Cc1c[nH]c2ccccc12)NC(=O)C1CCCc2ccccc21)B1O[C@@H]2C[C@@H]3C[C@@H](C3(C)C)[C@]2(C)O1 (some centres not stated)
IC50 [1]: 3.67 nM

Cc1ccc(C[C@H](NC(=O)[C@H](Cc2ccccc2)NC(=O)C2CCc3ccccc3C2)B2O[C@@H]3C[C@@H]4C[C@@H](C4(C)C)[C@]3(C)O2)cc1 (some centres not stated)
IC50 [1]: 1.16 nM

CC(C)C[C@H](NC(=O)[C@H](Cc1ccccc1)NC(=O)C1CCCc2ccccc21)B1O[C@@H]2C[C@@H]3C[C@@H](C3(C)C)[C@]2(C)O1 (some centres not stated)
IC50 [1]: 4.18 nM

CC1(C)[C@@H]2C[C@H]3OB([C@H](Cc4ccc(F)cc4)NC(=O)[C@H](Cc4ccccc4)NC(=O)[C@H]4CCCc5ccccc54)O[C@@]3(C)[C@H]1C2
IC50 [1]: 1.26 nM

CC(C)C[C@H](NC(=O)OC(C)(C)C)C(=O)N[C@@H](Cc1ccccc1)B1O[C@@H]2C[C@@H]3C[C@@H](C3(C)C)[C@]2(C)O1
IC50 [1]: 120 nM
